In brackets after ≈: the same amount, converted by molar mass.
Key:
Staphylococcus aureus = experiment: Antibacterial activity against Staphylococcus aureus ATCC 9144 cultured in MHB medium assessed as no bacterial growth incubated at 37 degC for 24 hrs by microdilution susceptibility test; type: functional; settings: ATCC 9144, 24 h
Method in brief: (§1)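 Broth microdilution per CLSI M07-A9 with modifications. Inoculum about 2.5–3 x 10⁴ cells/mL in Mueller-Hinton broth, mixed 1:1 with test derivative. DMSO stocks diluted in double-distilled water, final DMSO <1%. Incubation 24 h at 37 °C (20 °C for C. glutamicum). Growth and sterility controls included; oxytetracycline reference.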

[1] = system: Corynebacterium glutamicum; experiment: Antibacterial activity against Corynebacterium glutamicum ATCC 13032 cultured in MHB medium assessed as no bacterial growth incubated at 20 degC for 24 hrs by microdilution susceptibility test; type: functional; settings: ATCC 13032, 24 h; method in brief: as §1
Escherichia coli = experiment: Antibacterial activity against Escherichia coli ATCC 25922 cultured in MHB medium assessed as no bacterial growth incubated at 37 degC for 24 hrs by microdilution susceptibility test; type: functional; settings: ATCC 25922, 24 h; method in brief: as §1
Pseudomonas aeruginosa = experiment: Antibacterial activity against Pseudomonas aeruginosa PA01 DSM 19880 (ATCC 15692) cultured in MHB medium assessed as no bacterial growth incubated at 37 degC for 24 hrs by microdilution susceptibility test; type: functional; settings: PAO1 DSM 19880 (ATCC 15692); method in brief: as §1
Erythrocyte = experiment: Hemolytic activity against human RBC incubated for 1 hr; type: cell-based
Method in brief: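 Heparinized human blood washed three times in warm PBS and set to 10% hct. Erythrocytes at 1% v/v final, with compound in PBS (DMSO <1%), shaken 1 h at 37 °C and then centrifuged. Supernatant absorbance read at 405 and 545 nm after PBS background subtraction. Haemolysis taken relative to 1% Triton X-100. Three independent replicates, EC50 averaged.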

HepG2 = experiment: Cytotoxicity against human HepG2 cells assessed as reduction in cell viability incubated for 4 hrs by CellTiter 96 Aqueous One Solution Reagent based assay; settings: HepG2, 4 h
Method in brief: (§2)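 HepG2 and MRC-5 cells seeded at 35 000 and 15 000 cells/well respectively, then held overnight at 37 °C, 5% CO₂. Compounds in serum-free MEM Earle's applied for 4 h. MTS reagent (CellTiter 96 AQueous One) added for a further 1 h, absorbance read at 485 nm. Survival expressed relative to medium (negative) and Triton X-100 (positive) controls.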

[2] = Selectivity index, ratio of EC50 for hemolytic activity against human RBC to MIC for antibacterial activity against Escherichia coli ATCC 25922; type: toxicity; settings: human red blood cells (RBC)
Method in brief: (§3)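 Selectivity index is the RBC haemolysis EC50 divided by the MIC against the E. coli or S. aureus reference strain.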

[3] = Aqueous solubility of the compound in DMSO; type: physicochemical
MRC5 = experiment: Cytotoxicity against human MRC5 cells assessed as reduction in cell viability incubated for 4 hrs by CellTiter 96 Aqueous One Solution Reagent based assay; settings: MRC5, 4 h; method in brief: as §2
[4] = Selectivity index, ratio of EC50 for hemolytic activity against human RBC to MIC for antibacterial activity against Staphylococcus aureus ATCC 9144; type: toxicity; settings: human red blood cells (RBC); method in brief: as §3

| MIC (Staphylococcus aureus) | MIC [1] | MIC (Escherichia coli) | MIC (Pseudomonas aeruginosa) | solubility [3] | Compound | EC50 (Erythrocyte) | EC50 (HepG2) | selectivity ratio [2] | EC50 (MRC5) | selectivity ratio [4] |
| --- | --- | --- | --- | --- | --- | --- | --- | --- | --- | --- |
| > 64 µg/mL | 16 µg/mL (≈ 46.6 µM) | 64 µg/mL (≈ 186 µM) | > 64 µg/mL | Soluble | N#CC(Cc1ccccc1F)(Cc1ccccc1F)C(=O)NCCN | 190 µg/mL (≈ 553 µM) | > 64 µg/mL | 3 |  |  |
| > 64 µg/mL | 64 µg/mL (≈ 167 µM) | > 64 µg/mL | > 64 µg/mL | Soluble | NCCNC(=O)C(CN)(Cc1cc(F)cc(F)c1)Cc1cc(F)cc(F)c1 | 228 µg/mL (≈ 595 µM) | > 64 µg/mL |  |  |  |
| > 64 µg/mL | > 64 µg/mL | > 64 µg/mL | > 64 µg/mL | Soluble | N#CC(Cc1c(F)cccc1F)(Cc1c(F)cccc1F)C(=O)NCCN |  | > 64 µg/mL |  |  |  |
| > 64 µg/mL | > 64 µg/mL | > 64 µg/mL | > 64 µg/mL | Soluble | NCCNC(=O)C(CN)(Cc1c(F)cccc1F)Cc1c(F)cccc1F |  | > 64 µg/mL |  |  |  |
| 4 µg/mL (≈ 9.72 µM) | 2 µg/mL (≈ 4.86 µM) | 16 µg/mL (≈ 38.9 µM) | 16 µg/mL (≈ 38.9 µM) | Soluble | NCCNC(=O)C(CN)(Cc1cccc2ccccc12)Cc1cccc2ccccc12 | 90 µg/mL (≈ 219 µM) |  | 6 | 9 µg/mL (≈ 21.9 µM) | 23 |
| > 64 µg/mL | > 64 µg/mL | > 64 µg/mL | > 64 µg/mL | Soluble | NCCNC(=O)C(CN)(Cc1ccccc1F)Cc1ccccc1F |  | > 64 µg/mL |  |  |  |
| 64 µg/mL (≈ 136 µM) | 8 µg/mL (≈ 17 µM) | 64 µg/mL (≈ 136 µM) | 64 µg/mL (≈ 136 µM) | Soluble | NCCNC(=O)C(CN)(Cc1ccccc1Br)Cc1ccccc1Br | 271 µg/mL (≈ 578 µM) | 48 µg/mL (≈ 102 µM) | 4 | 56 µg/mL (≈ 119 µM) | 4 |

The next lines start with the compound.

| Compound | MIC (Staphylococcus aureus) | MIC [1] | MIC (Escherichia coli) | MIC (Pseudomonas aeruginosa) | solubility [3] | EC50 (Erythrocyte) | EC50 (HepG2) | selectivity ratio [2] | EC50 (MRC5) | selectivity ratio [4] |
| --- | --- | --- | --- | --- | --- | --- | --- | --- | --- | --- |
| N#CC(Cc1cc(F)cc(F)c1)(Cc1cc(F)cc(F)c1)C(=O)NCCN | > 64 µg/mL | 32 µg/mL (≈ 84.4 µM) | > 64 µg/mL | > 64 µg/mL | Soluble | 208 µg/mL (≈ 548 µM) | > 64 µg/mL |  |  |  |
| N#CC(Cc1ccccc1C(F)(F)F)(Cc1ccccc1C(F)(F)F)C(=O)NCCN | 16 µg/mL (≈ 36.1 µM) | 8 µg/mL (≈ 18 µM) | 16 µg/mL (≈ 36.1 µM) | 32 µg/mL (≈ 72.2 µM) | Soluble | 89 µg/mL (≈ 201 µM) | 24 µg/mL (≈ 54.1 µM) | 6 | 27 µg/mL (≈ 60.9 µM) | 6 |
| N#CC(Cc1ccc(C(F)(F)F)cc1)(Cc1ccc(C(F)(F)F)cc1)C(=O)NCCN | 32 µg/mL (≈ 72.2 µM) | 8 µg/mL (≈ 18 µM) | 16 µg/mL (≈ 36.1 µM) | 64 µg/mL (≈ 144 µM) | Soluble | 178 µg/mL (≈ 401 µM) | 23 µg/mL (≈ 51.9 µM) | 11 | 18 µg/mL (≈ 40.6 µM) | 6 |
| N#CC(Cc1ccc(F)c2ccccc12)(Cc1ccc(F)c2ccccc12)C(=O)NCCN | 4 µg/mL (≈ 9.02 µM) | 2 µg/mL (≈ 4.51 µM) | 4 µg/mL (≈ 9.02 µM) | 32 µg/mL (≈ 72.2 µM) | Soluble | > 500 µg/mL | 12 µg/mL (≈ 27.1 µM) |  | 4 µg/mL (≈ 9.02 µM) |  |
| N#CC(Cc1ccccc1Br)(Cc1ccccc1Br)C(=O)NCCN | 16 µg/mL (≈ 34.4 µM) | 32 µg/mL (≈ 68.8 µM) | 32 µg/mL (≈ 68.8 µM) | > 64 µg/mL | Soluble | 211 µg/mL (≈ 454 µM) | 26 µg/mL (≈ 55.9 µM) | 7 | 32 µg/mL (≈ 68.8 µM) | 13 |
| N#CC(Cc1cc(Br)cc(Br)c1)(Cc1cc(Br)cc(Br)c1)C(=O)NCCN | > 64 µg/mL | > 64 µg/mL | > 64 µg/mL | > 64 µg/mL |  |  |  |  |  |  |
| CN(C)[C@@H]1C(O)=C(C(N)=O)C(=O)[C@@]2(O)C(O)=C3C(=O)c4c(O)cccc4[C@@](C)(O)[C@H]3[C@H](O)[C@@H]12.Cl [OXYTETRACYCLINE HYDROCHLORIDE] | 0.65 µg/mL | 0.65 µg/mL | 2.5 µg/mL | 20 µg/mL |  |  | > 64 µg/mL |  |  |  |
